Sampled rows, rich in hits. Any-hit rate of the full collection: about 2.2%.
rCAG RNA binder = molecules binding r(CAG) RNA repeats; r(CAG) RNA repeat, TO-PRO-1 dye displacement fluorescence; inhibition, % at 3 µM; actives 1.3% (n = 370,000);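 active = inhibition above the plate cutoff, the mean of all test compounds on that plate plus 3 SD, cut at about 35% in these data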;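 note: 0% = DMSO alone and 100% = 100 µM mitoxantrone as full dye displacement; higher means more dye released from RNA so lower well fluorescence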
ARFGAP1 inh = rat ARFGAP1 inhibition | Q62848 | Arfgap1-stimulated ARF1 GTP hydrolysis, GDP FP detection | inhibition, % at 16.5 µM | actives 0.26% (n = 360,000) | AID 651572;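 active = inhibition above a per-plate limit, mean inhibition of low control wells plus 3 SD, cut at about 25% in these data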;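 note: 0% = DMSO wells with enzyme and 100% = wells lacking Arfgap1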
Target sequence (Q62848 1-136 limits assumed): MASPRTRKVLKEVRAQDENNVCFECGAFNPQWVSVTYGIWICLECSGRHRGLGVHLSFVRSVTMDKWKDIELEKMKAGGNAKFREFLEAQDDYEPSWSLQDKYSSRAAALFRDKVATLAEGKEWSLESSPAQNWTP
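Replicates: Single well per compound | Assay system: Truncated rat Arfgap1 GAP domain | Control set: No-Arfgap1 wells (100%) versus DMSO full-reaction wells (0%) | Times: Enzyme reaction 120 min at 25 °C after 20 min preincubation | Reagent: Human ARF1(Δ1-17)-GTP substrate | Measured by: Tracer-displacement fluorescence polarization with EDTA stop, 620/688 nm | Measure: Percent inhibition of Arfgap1-stimulated GTP hydrolysis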
ASAP1 GAP inh = ASAP1 ArfGAP inhibition. Q9ULH1. ASAP1-stimulated ARF1 GTP hydrolysis, GDP FP detection. inhibition, % at 16.5 µM. actives 0.19% (n = 360,000). AID 624377; in the data active = inhibition above about 25%;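 note: 0% = vehicle with enzyme and substrate and 100% = no enzyme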
Target sequence (Q9ULH1 325-724 limits assumed): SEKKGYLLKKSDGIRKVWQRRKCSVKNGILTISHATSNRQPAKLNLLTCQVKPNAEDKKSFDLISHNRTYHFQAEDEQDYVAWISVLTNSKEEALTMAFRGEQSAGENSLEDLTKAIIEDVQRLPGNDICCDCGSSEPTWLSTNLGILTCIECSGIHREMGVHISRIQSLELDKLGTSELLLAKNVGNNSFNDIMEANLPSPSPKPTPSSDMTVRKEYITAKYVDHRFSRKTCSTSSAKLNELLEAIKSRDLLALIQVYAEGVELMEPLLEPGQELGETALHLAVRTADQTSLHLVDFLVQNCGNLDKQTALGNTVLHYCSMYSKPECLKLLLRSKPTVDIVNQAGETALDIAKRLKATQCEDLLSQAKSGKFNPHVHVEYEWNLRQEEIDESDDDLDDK
NadD inh = inhibitors of Staphylococcus aureus NadD | actives 0.78% (n = 360,000) | purified NadD enzyme, colorimetric absorbance read-out | inhibition, % at 20 µM; in the data active = inhibition above about 26%
rCAG bind conf = r(CAG) RNA repeat binding, confirmation | shares compounds with rCAG RNA binder | TO-PRO-1 dye displacement fluorescence | inhibition, % at 3 µM | actives 70% (n = 4,300) | AID 652065;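 active = inhibition above a per-plate cutoff, the mean inhibition of sample wells plus 3 SD, cut at about 35% in these data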;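 note: loss of TO-PRO-1 fluorescence as compound displaces dye from 1x1 AA loop RNA; 0% = DMSO only wells and 100% = 100 µM mitoxantrone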
DNA CAG counter = DNA CAG dye complex inhibition counter-screen | shares compounds with rCAG RNA binder | d(CAG) DNA oligo TO-PRO-1 dye displacement, fluorescence | inhibition, % at 3 µM | actives 94% (n = 4,300);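 active = inhibition above its plate's cutoff, the mean test-well inhibition plus 3 SD, cut at about 4.8% in these data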;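 note: 0% = DNA dye mix with DMSO and 100% = 100 µM mitoxantrone; hits displace the dye from DNA and so lower well fluorescence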
DNA CAG DR = disrupts DNA CAG TO-PRO-1 complex in dose response. actives 20% (n = 250). IC50, µM. DNA CAG/GTC duplex TO-PRO-1 dye displacement fluorescence. shares compounds with rCAG RNA binder; in the data active = IC50 below about 10 µM
* hit, by the source's call; i = inactive; · = no result shown; ! = not confirmed by another sample.

SMILES | rCAG RNA binder | ARFGAP1 inh | ASAP1 GAP inh | NadD inh | rCAG bind conf | DNA CAG counter | others
O=S(=O)(Nc1ncccn1)c1ccc(NC(=S)N2CCN(c3cccc(C(F)(F)F)c3)CC2)cc1 | 50* | -13 | -5 | 18 | 59* | 16*
O=C(CSc1nnc(-c2ccc(O)cc2)n1Cc1ccco1)c1ccccc1 | 0 | -8 | -2 | 3 | · | ·
Cc1cc(/C=C2\SC(=S)NC2=O)c(C)n1C1CC1 | 36* | 11 | -14 | 20 | 23 | 7.1*
CCc1nnc(NS(=O)(=O)c2ccc(NCc3cc(Cl)ccc3O)cc2)s1 | 65* | -4 | 9 | 8 | 46* | 14*
O=C(NCc1ccccc1)c1ccc2c(=O)[nH]c3c(C(=O)NCC4CCCO4)sc(=S)n3c2c1 (stereo not drawn) | 50* | 3 | 7 | 10 | 91* | 66*
CC(=O)c1ccc(OCc2nnn(CC(=O)NS(=O)(=O)Cc3ccccc3)c2-c2ccccc2)cc1 | 56* | -4 | 4 | 1 | 78* | 41*
CCC(C(=O)Nc1ccc(C)cc1)c1ccccc1 (stereo not drawn) | -3 | 10 | 0 | -7 | · | ·
CCOC(=O)CSc1nc2c(sc(=S)n2-c2ccc(OCC)cc2)c(=O)[nH]1 | 43* | 5 | -4 | -2 | 39* | 10*
COc1ccc(-c2csc(NS(=O)(=O)c3ccc([N+](=O)[O-])cc3)n2)cc1 | 70* | -7 | 2 | 8 | 57* | 23*
CCN(CC)N=Nc1ccc(S(=O)(=O)Nc2nc(C)cc(C)n2)cc1 | 43*! | -3 | -10 | -3 | 5 | -2
O=C(O)CC/C(=C\c1ccc(Cl)c([N+](=O)[O-])c1)c1nc2ccccc2s1 | 39* | 0 | -7 | 5 | 41* | 10*
O=C(CC1C[C@H](C(=O)N2CCOCC2)[C@@]2(CCC3CCCC3)c3[nH]c4ccccc4c3CCN2C1=O)NCCCn1ccnc1 (stereo partly drawn) | 35* | -18 | -5 | 10 | 2 | 2
COc1ccc(C(=O)Nc2ccc(NC(=O)c3ccco3)cc2)cc1 | 0 | 6 | 4 | -5 | · | ·
O=C(CSc1nnc(-c2ccccn2)n1Cc1ccco1)Nc1ccc(Oc2ccccc2)cc1 | 5 | · | · | · | · | ·
CCCOc1cccc(C2C(C(=O)c3ccc(C)o3)=C(O)C(=O)N2c2nc(C)c(C(C)=O)s2)c1 (stereo not drawn) | 36* | -1 | -12 | 18 | 57* | 18* | DNA CAG DR=i
COc1ccc(C(=O)Nc2ccc(S(=O)(=O)Nc3nccc(C)n3)cc2)cc1 | 5 | 3 | 4 | -2 | · | ·
COc1ccccc1NC(=O)C/C(N)=N/OCC(=O)Nc1cccc(Cl)c1 | 5 | 2 | 7 | 1 | · | ·
O=C(Nc1cc(S(=O)(=O)Nc2ccccc2Cl)ccc1O)c1cc2c(s1)CCCC2 | 48* | 9 | 3 | 27 | 67* | 26*
CCCCNC(=O)C[C@H]1C[C@@]2(C(=O)OC)C(=C[C@H](C(C)C)O[C@@H]2C2CC2)N(CCc2ccc(OC)c(OC)c2)C1=O | 1 | · | · | · | · | ·
Cc1cccc(C(O)c2ncc(-c3ccc(Cl)cc3)[nH]2)c1C (stereo not drawn) | 0 | 24 | 16 | -7 | · | ·
CCOC(=O)c1cc2c(=O)n3ccccc3nc2n(Cc2ccco2)c1=NC(=O)c1ccccc1OC | 9 | 4 | 5 | 28 | · | ·
NC(C(=O)O)C1ON=C(Cl)C1O (stereo not drawn) | 41* | -8 | -12 | 1 | 3 | 3
CC1(C(=O)NS(=O)(=O)Cc2ccccc2C(F)(F)F)CCN1C(=O)C/C=C/c1ccccc1 (stereo not drawn) | 46* | -3 | -1 | 4 | 51* | 10* | DNA CAG DR=>30
O=C(O)c1ccc(/C=C/c2ccc3cccc(O)c3n2)cc1 | 12 | -5 | 11 | 4 | · | ·
NC(=O)COC(=O)c1cc(=O)[nH]c2ccc(S(=O)(=O)Nc3ccc(F)cc3)cc12 | 0 | -2 | 0 | 0 | · | ·
SMILES | rCAG RNA binder | ARFGAP1 inh | ASAP1 GAP inh | NadD inh | rCAG bind conf | DNA CAG counter | others
COC(=O)c1sc(S(=O)(=O)Nc2ccc(Br)cc2)c(C(=O)OC)c1C | 57* | 12 | 0 | -1 | 42* | 14*
CCc1nnc(NS(=O)(=O)c2ccc(NC(=O)c3cccc([N+](=O)[O-])c3)cc2)s1 | 45* | -4 | -6 | -3 | 27 | 4.9*
Cc1ccc(/C=C2\S/C(=N/S(=O)(=O)c3cccs3)NC2=O)cc1 | 60* | -8 | -10 | 15 | 65* | 24*
COc1ccc(/C=N/Nc2ccccc2C(=O)O)cc1Cn1cc([N+](=O)[O-])cn1 | 50* | -14 | -4 | 5 | 40* | 13*
Cc1c(CCC(=O)O)c(=O)oc2cc(OCc3cccc(Cl)c3)ccc12 | 38* | 4 | 0 | 6 | 36* | 9.1*
CCOc1ccc(/C=C(\C(=O)O)c2ccc(S(=O)(=O)N3CCCCC3)s2)cc1OC | 38* | 6 | 1 | 0 | 35* | 10*
COc1ccc(C=CC(=O)c2c(N)n(C)c(=O)n(C)c2=O)cc1 | 2 | -6 | -5 | · | · | ·
COc1ccc(OCC(=O)Nc2cccc(C(=O)Nc3ccccc3C(=O)O)c2)cc1 | 51* | 5 | 3 | 1 | 62* | 17*
CCCCNS(=O)(=O)/C=C/c1ccc(OC)cc1CNC(=O)OC(C)(C)C | 0 | · | · | · | · | ·
C=CCN1C(=O)c2n[nH]c(COC)c2C1c1ccc(Br)cc1 (stereo not drawn) | 1 | 4 | 8 | · | · | ·
O=C(O)c1ccc(N/N=C/c2ccc(-c3ccc(Cl)cc3Cl)o2)cc1 | 92* | -19 | 14 | 12 | 84* | 51*
CCCCOc1ccc(S(=O)(=O)NC(=O)C2(C)CCN2C(=O)Cc2ccccc2Cl)cc1 (stereo not drawn) | 44* | 8 | 0 | -2 | 38* | 9.1*
N=C1/C(=C\c2ccc(-c3cc(Cl)cc(Cl)c3)o2)C(=O)N=C2SC=C(c3ccccc3)N12 | 37* | 1 | 9 | 5 | 38* | 22*
CCOC(=O)C1=C(c2ccccc2)N=c2s/c(=C\c3ccc(O)cc3)c(=O)n2C1c1cccs1 (stereo not drawn) | 37* | 5 | 14 | 35* | 36* | 20*
COC(=O)c1sccc1S(=O)(=O)Nc1ccc(C(O)(C(F)(F)F)C(F)(F)F)cc1 | 7 | 6 | -16 | -9 | · | ·
C#CCN(C[C@@H]1[C@@H](OC(=O)Nc2c(C)noc2C)[C@@H](OC(=O)Nc2c(C)noc2C)Cn2c(=O)n(CCCCCC)c(=O)n21)S(=O)(=O)c1ccc(C)cc1 | 7 | 7 | -6 | -2 | · | ·
Nc1[nH]c(C(=O)c2ccc(Br)cc2)c(-c2c(F)cccc2F)c1C(=O)NCCc1c[nH]c2ccccc12 | 12 | 11 | 16 | · | · | ·
CNC(=O)COC(=O)c1cc(-c2ccco2)nc2ccccc12 | 18 | -5 | 11 | -2 | · | ·
Cn1cc(SCC(=O)NC2CCCC2)c2ccccc21 | -3 | -2 | 4 | -2 | · | ·
